Results published in ChEMBL document CHEMBL5653629, “Novel Class of Potent and Cellularly Active Inhibitors Devalidates MTH1 as Broad-Spectrum Cancer Target” (ACS Chem Biol, 2017).
Converted amounts (≈) assume the structure as drawn. The source made the active and inactive calls. The calls are words filed in the database; no cut-off is given here.

What was measured:
U2OS [1] = experiment: Cytotoxicity against human U2OS cells assessed as reduction in cell viability by measuring nuclei count at 30 uM incubated for 72 hrs by high content analysis; assay type: functional, cell-based
Summary of the method: (§1)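 U2OS cells were immunostained for 8-oxo-dG and DNA, then imaged by high content analysis. Average nuclear 8-oxo-dG intensity and average nuclear count were measured together.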

U2OS [2] = experiment: Upregulation of nuclear 8-oxo-dG level in human U2OS cells at 100 to 300 nM incubated for 72 hrs by high content analysis; assay type: functional, cell-based; details: dose 100-300 nM; summary of the method: as §1
U2OS [3] = experiment: Upregulation of nuclear 8-oxo-dG level in human U2OS cells at 1 to 2 uM incubated for 72 hrs by high content analysis; assay type: functional, cell-based; details: dose 1-2 µM; summary of the method: as §1
U2OS [4] = experiment: Upregulation of nuclear 8-oxo-dG level in human U2OS cells at 2 to 10 uM incubated for 72 hrs by high content analysis; assay type: functional, cell-based; details: dose 2-10 µM; summary of the method: as §1
[5] = Distribution coefficient, logD of compound at pH 7.5 by HPLC analysis; assay type: physicochemical; details: octanol/water
[6] = Aqueous solubility of compound in pH 6.5; assay type: physicochemical; details: buffer
[7] = Apparent permeability across apical to basolateral side in human Caco-2 cells at 2 uM incubated for 2 hrs by LC/MS/MS analysis; assay type: ADME, cell-based
[8] = Protein binding in mouse plasma assessed as free fraction; assay type: ADME, cell-free
[9] = Metabolic stability in Han Wistar rat hepatocytes using well-stirred liver model assessed as clearance at 1 uM measured for 2 to 90 mins by LC-MS/MS analysis; assay type: ADME, cell-based, Hepatocyte; details: time 2-90 min
[10] = Metabolic stability in Han Wistar rat hepatocytes using well-stirred liver model assessed as maximum bioavailability at 1 uM measured for 2 to 90 mins by LC-MS/MS analysis; assay type: ADME, Hepatocyte; details: time 2-90 min, route po, read-out: Fmax
[11] = Metabolic stability in human liver microsomes assessed as clearance at 1 uM measured for 2 to 60 mins by LC-MS/MS analysis; assay type: ADME, Microsome; details: time 2-60 min
[12] = Metabolic stability in human liver microsomes assessed as maximum bioavailability at 1 uM measured for 2 to 60 mins by LC-MS/MS analysis; assay type: ADME, Microsome; details: time 2-60 min, read-out: Fmax
[13] = Cytotoxicity against HMEC cells assessed as cell growth inhibition incubated for 144 hrs by alamarblue staining based assay; assay type: toxicity; details: human
HeLa [14] = experiment: Upregulation of OGG1 mRNA level in human HeLa cells at 1 uM incubated for 6 days by qPCR analysis; assay type: functional, cell-based; details: time 6.0 day
HeLa [15] = experiment: Upregulation of MUTYH mRNA level in human HeLa cells at 1 uM incubated for 6 days by qPCR analysis; assay type: functional, cell-based; details: time 6.0 day
HeLa [16] = experiment: Upregulation of OGG1 protein level in human HeLa cells at 1 uM by Western blot analysis; assay type: functional, cell-based
Summary of the method: (§2)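 HeLa cells were treated and probed by Western blot for MTH2, OGG1, MUTYH and MTH1. HSP90 served as loading control.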

HeLa [17] = experiment: Upregulation of MUTYH protein level in human HeLa cells at 1 uM by Western blot analysis; assay type: functional, cell-based; summary of the method: as §2
NCI-H358 [18] = experiment: Induction of DNA double strand breaks in human NCI-H358 cells assessed as increase in gamma-H2AX expression at 0.005 to 12 micromol/L incubated for 72 hrs by high content analysis; details: NCI-H358, 72 h
NCI-H358 [19] = experiment: cells; details: Homo sapiens, NCI-H358, 144 h
NCI-H460 [20] = experiment: cells; details: Homo sapiens, NCI-H460, 144 h
A549 = experiment: cells; details: Homo sapiens, A549, 144 h
MCF7 [21] = experiment: cells; details: Homo sapiens, MCF7, 144 h
MDA-MB-231 = experiment: cells; details: Homo sapiens, MDA-MB-231, 144 h
U2OS [22] = experiment: cells; details: Homo sapiens, 144 h
HeLa [23] = experiment: cells; details: Homo sapiens, 144 h
SW480 = experiment: cells; details: Homo sapiens, SW480, 144 h
MCF7 [24] = experiment: Inhibition of colony formation of human MCF7 cells at 0.1 to 10 uM measured after 15 days by soft agar assay; assay type: functional, cell-based; details: dose 0.1-10 µM, time 15.0 day
NCI-H358 [25] = experiment: Induction of DNA double strand breaks in human NCI-H358 cells assessed as increase in gamma-H2AX expression at 12.4 uM incubated for 72 hrs by high content analysis; assay type: functional, cell-based
Summary of the method: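 NCI-H358 cells were immunostained for γH2AX and DNA and analysed by high content imaging. The highest concentration tested was 12.4 µM, and EC50 was taken for DSB induction.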

U2OS [26] = experiment: Effect on nuclear 8-oxo-dG level in human U2OS cells at 10 to 30 uM incubated for 72 hrs by high content analysis; assay type: functional, cell-based; details: dose 10-30 µM; summary of the method: as §1
U2OS [27] = experiment: Effect on nuclear 8-oxo-dG level in human U2OS cells at 10 to 30 uM incubated for 72 hrs in presence of LCS1 by high content analysis; assay type: functional, cell-based; details: dose 10-30 µM
[28] = Toxicity in NMRI nude mouse assessed as drug tolerability at 25 to 250 mg/kg, po qd for 7 days; assay type: organism-based; details: in vivo, 168 h, dose 25-250 mg/kg, time 7 day
Summary of the method: (§3)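 Female NMRI nude mice received oral doses in PEG/water (80:20), escalated step-wise from 25 to 250 mg/kg over 7 days. Body weight, overt toxicity and mortality were monitored, and observation was extended a further 7 days to catch latent toxicity.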

[29] = Toxicity in NMRI nude mouse assessed as body weight loss upto 250 mg/kg, po qd for 7 days; assay type: organism-based; details: in vivo, 168 h, time 7 day; summary of the method: as §3
CT26 [30] = experiment: Antitumor activity against mouse CT26 cells xenografted in NMRI nude mouse assessed as reduction in tumor volume at 100 mg/kg, po measured for 12 days; assay type: functional, organism-based; details: time 12.0 day
CT26 [31] = experiment: Antitumor activity against mouse CT26 cells xenografted in NMRI nude mouse assessed as reduction in tumor weight at 100 mg/kg, po measured for 12 days; assay type: functional, organism-based; details: time 12.0 day
CT26 [32] = experiment: Additive antitumor activity against mouse CT26 cells xenografted in NMRI nude mouse assessed as reduction in tumor growth at 100 mg/kg, po along with radiation treatment measured for 12 days; assay type: functional, organism-based; details: time 12.0 day
NCI-H460 [33] = experiment: Antitumor activity against human NCI-H460 cells xenografted in NMRI nude mouse assessed as reduction in tumor volume at 100 mg/kg, po measured for 10 days; details: time 10.0 day
NCI-H460 [34] = experiment: Antitumor activity against human NCI-H460 cells xenografted in NMRI nude mouse assessed as reduction in tumor weight at 100 mg/kg, po measured for 10 days; details: time 10.0 day

Row | Compound | Activity (U2OS [1]) | logD [5] | solubility [6] | Papp A→B at 2 h, 2 µM [7] | fraction unbound [8] | CLhep predicted at 1 µM [9] | Fh at 1 µM [10] | CLH [11] | Fh at 1 µM [12] | GI50 at 144 h [13] | Activity (HeLa [14]) | Activity (HeLa [15]) | Activity (HeLa [16]) | Activity (HeLa [17]) | other results
1 | Cc1cccc(-n2ncc(Cl)c(Cl)c2=O)c1 | Active |  |  |  |  |  |  |  |  |  |  |  |  |  | 
2 | CC[C@@H]1C(=O)N(C)c2cnc(Nc3ccc(C(=O)N[C@H]4CC[C@H](N5CCN(CC6CC6)CC5)CC4)cc3OC)nc2N1C(C)C |  |  |  |  |  |  |  |  |  |  |  |  |  |  | Activity (U2OS [2]): Active
3 | CC(C)(C)c1cnc(CSc2cnc(NC(=O)C3CCNCC3)s2)o1 |  |  |  |  |  |  |  |  |  |  |  |  |  |  | Activity (U2OS [3]): Active
4 | Cc1cc(Nc2cc(N3CCN(C)CC3)nc(Sc3ccc(NC(=O)C4CC4)cc3)n2)n[nH]1 |  |  |  |  |  |  |  |  |  |  |  |  |  |  | Activity (U2OS [4]): Active
5 | Nc1nc(NC2CC2)cc(-c2cccc(Cl)c2Cl)n1 | Active | 2.5 | 38 µg/mL (≈ 129 µM) | 30.7 ×10⁻⁶ cm/s | 0.04 | 32 mL/min/kg | 54% | 10.7 mL/min/kg | 51% | 3.2 µM | inactive | inactive | inactive | inactive | EC50 (NCI-H358 [18]): 3.11 µM; GI50 (NCI-H358 [19]): 4.9 µM; GI50 (NCI-H460 [20]): 7.1 µM; GI50 (A549): 4 µM; GI50 (MCF7 [21]): 3.5 µM; GI50 (MDA-MB-231): 6.3 µM; GI50 (U2OS [22]): 2.6 µM; GI50 (HeLa [23]): 4.2 µM; GI50 (SW480): 5.3 µM
6 | CCNC(=O)c1cc2c(N3CCOC[C@@H]3C)ccnc2[nH]1 |  | 1.6 | 288 µg/mL (≈ 999 µM) | 14.8 ×10⁻⁶ cm/s | 0.48 | 9 mL/min/kg | 87% | 4.83 mL/min/kg | 78% | > 30 µM | inactive | inactive | inactive | inactive | inhibition (MCF7 [24]): inactive; Activity (NCI-H358 [25]): inactive; Activity (U2OS [26]): inactive; Activity (U2OS [27]): inactive; Activity [28]: Non-Toxic; Activity [29]: < 10%; Activity (CT26 [30]): inactive; Activity (CT26 [31]): inactive; Activity (CT26 [32]): inactive; Activity (NCI-H460 [33]): inactive; Activity (NCI-H460 [34]): inactive
